Compound activity from PubChem BioAssay.
Most compounds without a hit are left out; they make up all but 1.8% or so of the library.
CAL PDZ FP-1 = inhibitors of human CAL PDZ peptide binding. Q9HD26. purified CAL PDZ, TMR-peptide fluorescence polarization, 1 h. inhibition, % at 20 µM. 330,000 compounds, 0.02% hits;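 active = highest replicate inhibition of at least 40%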;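 note: plate controls were DMSO neutral control wells for no effect and unlabeled competitor peptide control wells for full effect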
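material = purified tagged CAL PDZ domain construct (CerCALP) | buffer or medium = sodium phosphate/NaCl buffer pH 7.4 with TCEP, IgG, Thesit | reagent = TMR-labelled reporter peptide T*-PRC34 bound in PDZ groove | incubation = 1 h room-temperature incubation prior to read | measured by = fluorescence polarization (mP) | evaluation = percent inhibition from loss of millipolarization | control set = unlabelled peptide and DMSO controls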
GRK2 inh = inhibitors of human GRK2 displacing RNA aptamer; P25098; bead flow cytometry, FAM-aptamer displacement from GRK2; inhibition of aptamer binding, % at 10 µM; 330,000 compounds, 0.59% hits;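 active = inhibition of aptamer binding above 40%, roughly 3 SD of noise, on plates passing a quality check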;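 note: median bead fluorescence of bound FAM aptamer so fluorescent compounds give negative values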
CAL PDZ FP-2 = CAL PDZ (human) peptide binding inhibition; purified CAL PDZ, TMR-peptide fluorescence polarization, 1 h; inhibition, % at 24.9 µM; 300,000 compounds, 0.92% hits; AID 602252;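 active = mean inhibition of at least 30% with at least half of replicates also reaching 30%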;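 note: 0% = DMSO neutral control and 100% = excess unlabeled competitor peptide PRC23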
DDE Tn6 FP inh = inhibitors of Tn6 peptide binding to human fibrin DD(E); Fibrin DD(E) TRITC-Tn6 fluorescence polarization displacement; 370,000 compounds, 0.21% hits; inhibition, % at 8.3 µM;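 active = inhibition above a per-campaign cutoff: mean of compounds within control limits plus 3 SD, cut at about 15% in these data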;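 note: 0% = median of all compound wells on the plate and 100% = blocking peptide control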
Target sequence (P02675 whole entry, looked up): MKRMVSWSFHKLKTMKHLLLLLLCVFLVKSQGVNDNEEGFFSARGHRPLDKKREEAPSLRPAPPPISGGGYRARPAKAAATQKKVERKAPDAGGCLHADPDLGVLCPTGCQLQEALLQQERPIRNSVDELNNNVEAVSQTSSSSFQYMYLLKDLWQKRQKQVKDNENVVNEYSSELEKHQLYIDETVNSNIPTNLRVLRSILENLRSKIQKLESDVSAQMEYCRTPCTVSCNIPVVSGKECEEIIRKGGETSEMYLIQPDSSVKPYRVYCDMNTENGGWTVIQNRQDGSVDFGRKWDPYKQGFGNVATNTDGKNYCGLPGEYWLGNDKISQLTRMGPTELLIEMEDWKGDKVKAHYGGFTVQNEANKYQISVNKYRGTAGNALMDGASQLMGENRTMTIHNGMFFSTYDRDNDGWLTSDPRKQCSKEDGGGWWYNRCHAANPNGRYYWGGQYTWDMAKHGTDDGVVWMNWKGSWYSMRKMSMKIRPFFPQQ
ARNT-TACC3 inh = disrupts binding between human ARNT and TACC3 | 390,000 compounds, 0.66% hits | inhibition, % at 9.99 µM | AlphaScreen His-ARNT PAS-B/GST-TACC3 binding, luminescence; TACC3 fragment carries E629A point mutation | Q9Y6A5;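 active = mean inhibition of replicates at least 50% and at least half of replicates each reaching 50%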;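 note: 0% = complete ARNT plus TACC3 wells and 100% = ARNT alone without TACC3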
DDE Tn7 FP inh = DD(E)-Tn7 binding inhibition, primary FP screen; 370,000 compounds, 0.13% hits; inhibition, % at 8.3 µM; FP displacement of FITC-Tn7 peptide from fibrin DD(E); 0% = median of compound wells per plate;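 active = inhibition above the mean of compounds falling within the control limits plus 3 SD of them, cut at about 14% in these data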;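 note: 0% = plate median of compound wells and 100% = 10 µM Aha-Tn7 peptide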
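Assay system: Human clot-derived fibrin DD(E) complex | Buffer or medium: Tris/NaCl/CaCl2 buffer, pH 7.8 | Repeats: One replicate per compound | Benchmarks: Aha-Tn7 high control | Measure: % inhibition scaled between sample-field median and high-control FP | Schedule: 10 min plus 3 h, room temperature | Signal: Fluorescence polarization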
* hit, by the source's call; · = no result given; ! = repeats disagree.

SMILES	CAL PDZ FP-1	GRK2 inh	CAL PDZ FP-2	DDE Tn6 FP inh	ARNT-TACC3 inh	DDE Tn7 FP inh
O=C(COc1ccc(Cl)cc1Cl)Nc1nnc(C2=COCCO2)o1	20.4	0.0	-5.2	3.6	23.9	-5.5
O=C(CCN1CCCCC1)N[C@H]1CC[C@@H](CCNC(=O)c2cc(Cl)cc(Cl)c2)O[C@H]1CO	·	·	·	·	-34.0	·
COc1cc(NC(=O)C2CCCN(S(=O)(=O)c3ccc(Cl)s3)C2)cc(OC)c1 (stereo not given)	·	·	·	6.0	·	-3.1
CN(C)/C=C1\C(=O)NN=C1c1ccccc1	0.0	3.0	-1.5	6.3	27.7*	-2.9
Cc1noc(C)c1COc1ccc(C(=O)Nc2nnc(CC(C)C)s2)cc1	-0.2	4.0	-0.4	7.8	1.4	-2.8
CC(C)[C@H](NC(=O)OCc1ccccc1)C(=O)OCC(=O)NC1(C#N)CCCC1	-3.9	2.0	-1.0	13.8	-5.7	14.7*
O=C(CSc1nnc(SCc2ccc(Cl)cc2)s1)N/N=C/c1ccc(C(=O)O)cc1	-2.7	4.0	46.7*	-6.4	-2.0	0.4
O=C(Nc1ccc2c(c1)CCC2)c1ncoc1-c1ccccc1F	-1.2	·	68.7*	-8.1	·	-8.6
COC(=O)c1ccc(CN2C(=O)c3ccccc3S2(=O)=O)cc1	·	4.0	55.4*	0.2	-3.2	-3.6
COc1ccc([C@@H]2C[C@@H](c3ccccc3)Oc3cc(C)cc(C)c32)cc1	0.0	·	-3.3	3.0	-12.7	2.5
Fc1ccccc1CN1CCCN(C(=S)Nc2cccc(Cl)c2)C1	-2.3	1.0	-5.6	-4.4	3.3	5.1
COc1ccc(CC(=O)N2CCN(C(=O)Cc3ccc(OC)c(OC)c3)CC2)cc1OC	·	·	·	1.2	·	-1.8
CC(C)[C@H](N)c1cn([C@@H](CC(N)=O)C(=O)N2CCNCC2)nn1	-1.1	2.0	0.0	1.7	-0.4	4.2
O=C(COc1ccccc1Cl)Nc1ccc(N2CCCC2)cc1	-1.8	54.0*	-4.0	10.2	-5.9	-2.1
CN(NC(=O)c1ccccc1F)c1ccc([N+](=O)[O-])cn1	-0.8	5.0	54.8*	-2.1	-2.3	-6.3
O=C(CNC(=O)c1ccccc1)N/N=C/c1cc(Br)ccc1O	-0.2	2.0	-3.2	-0.8	-1.5	-0.8
O=C(CS(=O)(=O)c1ccccc1)Nc1nnc(C(F)(F)F)s1	0.1	2.0	-7.3	-10.3	-38.2	-0.1
CCCCNC(=S)N(C)N=C1CCC(c2ccccc2)CC1 (stereo not given)	-1.5	5.0	-3.1	-1.3	-3.3	0.2
C[C@H]1CN([C@@H](C)CO)C(=O)c2cc(NS(=O)(=O)c3cccs3)ccc2O[C@H]1CN(C)Cc1ccc(-c2ccccc2)cc1	·	·	·	·	0.4	·
O=S(=O)(NCc1cc(-c2ccc(Cl)cc2)no1)c1ccc(Cl)cc1	-0.9	1.0	44.1*	-7.8	7.5	-5.8
CC(=O)NC(c1cc(Cl)c2cccnc2c1O)C1CC1 (stereo not given)	-1.6	0.0	-5.6	6.7	68.7*	7.9
Cc1cccc(Nc2nc(N)nc(N)c2N=O)c1	19.1	·	71.0*	-3.9	10.5	0.8
CC(C(=O)O)N1C(=O)/C(=C/C=C/c2ccco2)SC1=S (stereo not given)	0.1	98.0*	26.7	-3.0	6.9	1.4
Cc1cc2c(n1-c1ccc(C(=O)O)cc1)CCCCC2	·	68.0*	·	·	·	·
CCOc1cccc(C(=O)Nc2ccccc2C(=O)N2CCN(C)CC2)c1	-1.6	0.0	-0.6	-1.1	0.8	-4.4
SMILES	CAL PDZ FP-1	GRK2 inh	CAL PDZ FP-2	DDE Tn6 FP inh	ARNT-TACC3 inh	DDE Tn7 FP inh
COc1cc(CNCc2ccccn2)ccc1OCC(=O)NC1CCCCC1	-0.8	1.0	-0.7	4.5	47.3*	5.3
Nc1c(C(=O)Nc2ccccc2)nnn1-c1ccc2c(c1)OCCO2	-1.4	2.0	79.5*	7.5	29.2	9.5
CCN(CC(=O)Nc1c(F)cccc1F)C(=O)Cc1c[nH]c2ccccc12	0.1	2.0	6.4	9.4	-9.6	-0.7
O=C(C[C@@H]1CC[C@H]2[C@@H](COC[C@H](O)CN2Cc2cccc(C(F)(F)F)c2)O1)NCc1ccc(Cl)cc1	·	·	·	·	-5.1	·
O=C(NNC1=C(C(=O)C(F)(F)F)CCC1)c1ccccc1O	-0.3	1.0	-1.3	1.7	63.2*	4.6
CCn1ncc(/C=N/N=C2\CCC3C4CCc5cc(O)ccc5C4CCC23C)c1C (stereo not given)	0.0	2.0	46.5*	8.0	5.1	-1.9
C/C(CC(=O)NC1CCCCC1)=N\NC(=O)c1ccccn1	0.2	0.0	2.3	13.2	13.2	-3.8
O=C(NCCCN1CCOCC1)c1ccc2c(c1)N(Cc1ccccc1)CCS2	-1.0	0.0	58.3*	-5.4	6.3	2.2
O=C(CN1CCN(c2ccc(O)cc2)CC1)N1CCc2ccccc21	0.2	0.0	49.3*	-2.1	·	2.2
CC[C@H](C)[C@H](NC(N)=O)C(=O)Nc1ccc(S(=O)(=O)NC(C)C)cc1	0.6	1.0	-4.2	5.1	-7.4	-13.9
S=C(N/N=C/c1ccc(Cl)cc1)N1CCOCC1	-1.6	1.0	-0.9	7.4	60.6*	9.1
COc1cc2c(cc1OC)C(c1ccc(Br)cc1)CC(=O)N2 (stereo not given)	·	1.0	62.3*	3.2	3.2	9.4
COc1ccc(C#Cc2cnc3c(c2)C(=O)N([C@@H](C)CO)C[C@H](C)[C@@H](CN(C)C(=O)CC2CC2)O3)cc1	·	·	·	·	-2.3	·
N/C(=N\NC(=O)Nc1ccccc1)c1ccccn1	·	0.0	·	11.2	·	1.8
COc1cccc(NC(=O)N2C[C@H](O)COC[C@H]3O[C@H](CC(=O)NC4Cc5ccccc5C4)CC[C@@H]32)c1	·	·	·	·	-0.9	·
COc1ccc(NC(=O)Nc2cccc3c2O[C@@H](CN(C)C(=O)Nc2ccc4c(c2)OCO4)[C@@H](C)CN([C@@H](C)CO)C3=O)cc1	·	·	·	·	-7.6	·
Cc1cccc(N(CC(=O)NC2CCCCC2)C(=O)CCCC(=O)Nc2ccccn2)c1	-0.8	0.0	74.0*	-1.9	-2.5	1.6
COc1ccc(C(=O)N(c2ccc(OC)cc2)S(=O)(=O)c2cccs2)cc1	-1.9	0.0	-1.6	2.3	-2.6	1.6
CC(C)(C)C(=O)OCc1ccc(C2=CC(=O)CC(C)(C)C2=O)cc1	·	·	·	4.5	·	5.6
O=C(CSc1ccc(F)cc1)Nc1nnc(-c2ccco2)o1	-2.0	10.0	-1.4	1.6	48.6*	-5.3
COc1ccc(OC)c(N2C(=O)c3cccnc3C2=O)c1	-6.1	0.0	1.2	2.1	46.7*	5.2
Cc1c(CC(=O)N[C@@H](C)C(=O)O)c(=O)oc2c(C)c3occ(-c4ccccc4)c3cc12	-6.8	0.0	-10.7	-6.0	75.7*	1.6
CCC(=O)N1C[C@@H](C)[C@@H](OC)CN(C)C(=O)c2cc(NC(=O)Nc3ccc(Cl)cc3)ccc2OC[C@H]1C	·	·	·	·	3.2	·
